Data reported in ChEMBL document CHEMBL1141501, “Identification of a potent new chemotype for the selective inhibition of PDE4” (Bioorg Med Chem Lett, 2008).
The source made the active and inactive calls. No cut-off for these calls is given here.

Each compound was assayed against Phosphodiesterase 4 (Homo sapiens, UniProt P27815+Q08499+Q07343+Q08493) (assay: Inhibition of human PDE4A1A by IMAP technology).
Assay type: protein assay
Method in brief: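 Human PDE4A1A at 0.05 ng/μl final, in 10 mM Tris pH 7.2 with 0.1% BSA, 10 mM MgCl2, 1 mM DTT and 0.05% NaN3. Compound pin-transferred, then 5 min at RT before adding 100 nM cAMP (final). After 40 min at RT, IMAP binding reagent was added and incubated 1–4 h at RT.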

SMILES | IC50
COc1ccc(C2=Nn3c(nnc3-c3ccccc3OC)SC2)cc1 | > 20 µM
COc1cccc(C2=Nn3c(nnc3-c3ccccc3OC)SC2)c1 | 12 µM
COc1ccc(C2=Nn3c(nnc3-c3ccccc3O)SC2)c(OC)c1 | > 20 µM
COc1ccc(C2=Nn3c(nnc3-c3ccccc3C)SC2)cc1 | 12.5 µM
COc1ccc(OC)c(C2=Nn3c(nnc3-c3cc(OC)ccc3OC)SC2)c1 | 11.9 µM
COc1ccc(C2=Nn3c(nnc3-c3ccccc3C)SC2)c(OC)c1 | > 20 µM
COc1cc(OC)cc(-c2nnc3n2N=C(c2ccc(OC)cc2OC)CS3)c1 | > 20 µM
COc1ccccc1C1=Nn2c(nnc2-c2cccc(OC)c2OC)SC1 | > 20 µM
COc1cc(OC)cc(-c2nnc3n2N=C(c2ccccc2OC)CS3)c1 | 13.4 µM
COc1ccc(-c2nnc3n2N=C(c2cccc(OC)c2)CS3)cc1 | 8.4 µM
COc1ccc(C2=Nn3c(nnc3-c3ccccc3O)SC2)cc1 | 8.4 µM
COc1ccc(OC)c(-c2nnc3n2N=C(c2c(OC)cccc2OC)CS3)c1 | > 20 µM
COc1ccc(C2=Nn3c(nnc3-c3cccc(OC)c3OC)SC2)cc1 | > 20 µM
COc1cc(OC)cc(-c2nnc3n2N=C(c2c(OC)cccc2OC)CS3)c1 | 19.6 µM
COc1cccc(-c2nnc3n2N=C(c2cc(OC)ccc2OC)CS3)c1 | 12.6 µM
COc1ccc(-c2nnc3n2N=C(c2ccccc2OC)CS3)c(OC)c1 | 19.7 µM
COc1ccc(-c2nnc3n2N=C(c2c(OC)cccc2OC)CS3)cc1 | 19.7 µM
COc1ccc(-c2nnc3n2N=C(c2ccc(OC)c(OC)c2)CS3)c(OC)c1 | 0.079 µM
COc1cccc(C2=Nn3c(nnc3-c3cc(OC)cc(OC)c3)SC2)c1 | 13.4 µM
COc1cccc(-c2nnc3n2N=C(c2c(OC)cccc2OC)CS3)c1 | > 20 µM
CCOc1ccccc1-c1nnc2n1N=C(c1cccc(OC)c1)CS2 | 11.2 µM
COc1ccc(C2=Nn3c(nnc3-c3ccc(OC)c(OC)c3)SC2)cc1 | 7.5 µM
COc1ccccc1C1=Nn2c(nnc2-c2ccccc2OC)SC1 | 20 µM
COc1ccc(C2=Nn3c(nnc3-c3cccc(OC)c3)SC2)cc1 | 12.6 µM

SMILES | IC50
COc1cccc(C2=Nn3c(nnc3-c3ccccc3C)SC2)c1 | 3.2 µM
COc1cccc(-c2nnc3n2N=C(c2ccc(OC)cc2OC)CS3)c1 | 14.1 µM
COc1cccc(C2=Nn3c(nnc3-c3ccccc3O)SC2)c1 | 14.1 µM
COc1ccc(C2=Nn3c(nnc3-c3cc(OC)ccc3OC)SC2)cc1 | 1.7 µM
CCOc1ccccc1-c1nnc2n1N=C(c1ccc(OC)cc1OC)CS2 | > 20 µM
CCOc1ccccc1-c1nnc2n1N=C(c1ccc(OC)cc1)CS2 | 4.5 µM
COc1cccc(OC)c1C1=Nn2c(nnc2-c2ccccc2O)SC1 | > 20 µM
COc1ccc(C2=Nn3c(nnc3-c3ccc(OC)cc3)SC2)cc1 | 8.4 µM
COc1ccc(C2=Nn3c(nnc3-c3cc(OC)cc(OC)c3)SC2)cc1 | 9.5 µM
COc1cccc(-c2nnc3n2N=C(c2c(OC)cccc2OC)CS3)c1OC | > 20 µM
CCOc1ccccc1-c1nnc2n1N=C(c1cc(OC)ccc1OC)CS2 | 13.4 µM
COc1ccccc1-c1nnc2n1N=C(c1c(OC)cccc1OC)CS2 | > 20 µM
CCOc1ccccc1-c1nnc2n1N=C(c1ccccc1OC)CS2 | > 20 µM
COc1cccc(-c2nnc3n2N=C(c2ccc(OC)c(OC)c2)CS3)c1 | 0.126 µM
COc1ccc(-c2nnc3n2N=C(c2ccc(OC)c(OC)c2)CS3)cc1 | 0.0889 µM
COc1ccccc1C1=Nn2c(nnc2-c2ccccc2O)SC1 | > 20 µM
COc1ccc(C2=Nn3c(nnc3-c3ccc(OC)cc3OC)SC2)cc1 | > 20 µM
COc1ccc(-c2nnc3n2N=C(c2ccc(OC)cc2OC)CS3)cc1 | 13.4 µM
COc1ccc(OC)c(C2=Nn3c(nnc3-c3ccccc3O)SC2)c1 | > 20 µM
COc1ccc(C2=Nn3c(nnc3-c3cc(OC)ccc3OC)SC2)c(OC)c1 | 7.5 µM
COc1ccc(C2=Nn3c(nnc3-c3ccc(OC)c(OC)c3)SC2)c(OC)c1 | 6.7 µM
COc1cccc(C2=Nn3c(nnc3-c3cccc(OC)c3OC)SC2)c1 | > 20 µM
COc1cccc(C2=Nn3c(nnc3-c3cccc(OC)c3)SC2)c1 | 12.6 µM
COc1ccc(-c2nnc3n2N=C(c2cc(OC)ccc2OC)CS3)c(OC)c1 | 5.3 µM

SMILES | IC50
COc1cccc(-c2nnc3n2N=C(c2ccccc2OC)CS3)c1 | 13.4 µM
COc1cccc(C2=Nn3c(nnc3-c3cc(OC)ccc3OC)SC2)c1 | 8 µM
COc1ccc(OC)c(C2=Nn3c(nnc3-c3cccc(OC)c3OC)SC2)c1 | 11.9 µM
COc1ccc(OC)c(C2=Nn3c(nnc3-c3ccccc3OC)SC2)c1 | 8.9 µM
COc1cc(OC)cc(-c2nnc3n2N=C(c2cc(OC)ccc2OC)CS3)c1 | 12.7 µM
COc1cc(OC)cc(-c2nnc3n2N=C(c2ccc(OC)c(OC)c2)CS3)c1 | 0.05 µM
COc1ccc(OC)c(C2=Nn3c(nnc3-c3ccccc3C)SC2)c1 | 6.3 µM
COc1ccc(C2=Nn3c(nnc3-c3cccc(OC)c3OC)SC2)c(OC)c1 | > 20 µM
COc1ccc(C2=Nn3c(nnc3-c3ccc(OC)cc3OC)SC2)c(OC)c1 | > 20 µM
COc1cccc(C2=Nn3c(nnc3-c3ccc(OC)cc3OC)SC2)c1 | 13.4 µM
COc1ccc(C2=Nn3c(nnc3-c3ccccc3OC)SC2)c(OC)c1 | 15 µM
COc1ccc(-c2nnc3n2N=C(c2c(OC)cccc2OC)CS3)c(OC)c1 | > 20 µM
COc1cccc(OC)c1C1=Nn2c(nnc2-c2ccccc2C)SC1 | 14.1 µM
COc1ccc(OC)c(-c2nnc3n2N=C(c2ccccc2OC)CS3)c1 | 19.6 µM
COc1ccc(-c2nnc3n2N=C(c2cc(OC)ccc2OC)CS3)cc1 | 10.1 µM
COc1ccc(OC)c(C2=Nn3c(nnc3-c3ccc(OC)c(OC)c3)SC2)c1 | 6.9 µM
COc1ccc(C2=Nn3c(nnc3-c3ccc(OC)c(OC)c3)SC2)cc1OC | 0.177 µM
COc1ccc(-c2nnc3n2N=C(c2ccccc2OC)CS3)cc1 | 14.1 µM
COc1cccc(C2=Nn3c(nnc3-c3ccc(OC)c(OC)c3)SC2)c1 | 9 µM
COc1ccc(-c2nnc3n2N=C(c2ccccc2OC)CS3)cc1OC | 8.9 µM
CCOc1ccccc1-c1nnc2n1N=C(c1c(OC)cccc1OC)CS2 | > 20 µM
COc1ccc(-c2nnc3n2N=C(c2c(OC)cccc2OC)CS3)cc1OC | 14.1 µM
COc1ccccc1C1=Nn2c(nnc2-c2ccccc2C)SC1 | 14.1 µM

The compounds below were run against Dual specificity calcium/calmodulin-dependent 3',5'-cyclic nucleotide phosphodiesterase 1A (Homo sapiens, UniProt P54750) (assay: Inhibition of PDE1A).
Dual specificity calcium/calmodulin-dependent 3',5'-cyclic nucleotide phosphodiesterase 1A, sequence (P54750 whole entry): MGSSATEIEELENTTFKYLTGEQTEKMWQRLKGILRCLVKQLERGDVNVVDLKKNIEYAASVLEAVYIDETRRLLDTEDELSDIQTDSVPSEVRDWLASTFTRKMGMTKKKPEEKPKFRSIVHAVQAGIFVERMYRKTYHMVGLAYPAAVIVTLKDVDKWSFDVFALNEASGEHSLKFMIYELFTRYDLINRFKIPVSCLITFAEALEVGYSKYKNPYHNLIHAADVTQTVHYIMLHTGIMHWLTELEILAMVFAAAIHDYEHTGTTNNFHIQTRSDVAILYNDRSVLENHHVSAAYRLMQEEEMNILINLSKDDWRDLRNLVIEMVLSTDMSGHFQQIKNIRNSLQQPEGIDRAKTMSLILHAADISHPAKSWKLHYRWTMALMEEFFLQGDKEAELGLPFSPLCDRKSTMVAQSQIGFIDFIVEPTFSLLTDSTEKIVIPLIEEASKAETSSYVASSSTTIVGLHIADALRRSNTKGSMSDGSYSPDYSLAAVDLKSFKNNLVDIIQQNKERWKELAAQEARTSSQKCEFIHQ

SMILES | IC50
COc1ccc(C2=Nn3c(nnc3-c3ccccc3OC)SC2)cc1OC | > 50 µM
COc1ccc(C2CNC(=O)C2)cc1OC1CCCC1 (configuration not stated) [ROLIPRAM] | > 50 µM

What follows are compounds tested against Dual specificity calcium/calmodulin-dependent 3',5'-cyclic nucleotide phosphodiesterase 1B (Homo sapiens, UniProt Q01064) (assay: Inhibition of PDE1B).
Dual specificity calcium/calmodulin-dependent 3',5'-cyclic nucleotide phosphodiesterase 1B, sequence (Q01064 whole entry): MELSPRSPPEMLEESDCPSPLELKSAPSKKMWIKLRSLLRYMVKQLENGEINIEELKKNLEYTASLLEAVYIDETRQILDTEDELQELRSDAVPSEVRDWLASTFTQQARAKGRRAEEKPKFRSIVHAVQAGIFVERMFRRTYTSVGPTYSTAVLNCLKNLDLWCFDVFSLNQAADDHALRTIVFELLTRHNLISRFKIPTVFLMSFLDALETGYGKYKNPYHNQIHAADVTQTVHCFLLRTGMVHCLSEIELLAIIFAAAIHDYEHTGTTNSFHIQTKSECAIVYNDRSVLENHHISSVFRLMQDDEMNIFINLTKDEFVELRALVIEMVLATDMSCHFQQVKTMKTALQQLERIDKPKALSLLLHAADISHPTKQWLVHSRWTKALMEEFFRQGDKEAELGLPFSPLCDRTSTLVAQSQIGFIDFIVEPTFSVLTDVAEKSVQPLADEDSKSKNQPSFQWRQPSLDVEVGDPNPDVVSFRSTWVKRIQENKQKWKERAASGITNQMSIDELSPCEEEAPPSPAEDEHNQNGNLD

SMILES | IC50 | Activity
COc1ccc(C2=Nn3c(nnc3-c3ccccc3OC)SC2)cc1OC | > 50 µM | 
COc1ccc(C2CNC(=O)C2)cc1OC1CCCC1 (configuration not stated) [ROLIPRAM] |  | inactive

The compounds below were run against cGMP-inhibited 3',5'-cyclic phosphodiesterase 3A (Homo sapiens, UniProt Q14432) (assay: Inhibition of PDE3A).
cGMP-inhibited 3',5'-cyclic phosphodiesterase 3A, sequence (Q14432 whole entry): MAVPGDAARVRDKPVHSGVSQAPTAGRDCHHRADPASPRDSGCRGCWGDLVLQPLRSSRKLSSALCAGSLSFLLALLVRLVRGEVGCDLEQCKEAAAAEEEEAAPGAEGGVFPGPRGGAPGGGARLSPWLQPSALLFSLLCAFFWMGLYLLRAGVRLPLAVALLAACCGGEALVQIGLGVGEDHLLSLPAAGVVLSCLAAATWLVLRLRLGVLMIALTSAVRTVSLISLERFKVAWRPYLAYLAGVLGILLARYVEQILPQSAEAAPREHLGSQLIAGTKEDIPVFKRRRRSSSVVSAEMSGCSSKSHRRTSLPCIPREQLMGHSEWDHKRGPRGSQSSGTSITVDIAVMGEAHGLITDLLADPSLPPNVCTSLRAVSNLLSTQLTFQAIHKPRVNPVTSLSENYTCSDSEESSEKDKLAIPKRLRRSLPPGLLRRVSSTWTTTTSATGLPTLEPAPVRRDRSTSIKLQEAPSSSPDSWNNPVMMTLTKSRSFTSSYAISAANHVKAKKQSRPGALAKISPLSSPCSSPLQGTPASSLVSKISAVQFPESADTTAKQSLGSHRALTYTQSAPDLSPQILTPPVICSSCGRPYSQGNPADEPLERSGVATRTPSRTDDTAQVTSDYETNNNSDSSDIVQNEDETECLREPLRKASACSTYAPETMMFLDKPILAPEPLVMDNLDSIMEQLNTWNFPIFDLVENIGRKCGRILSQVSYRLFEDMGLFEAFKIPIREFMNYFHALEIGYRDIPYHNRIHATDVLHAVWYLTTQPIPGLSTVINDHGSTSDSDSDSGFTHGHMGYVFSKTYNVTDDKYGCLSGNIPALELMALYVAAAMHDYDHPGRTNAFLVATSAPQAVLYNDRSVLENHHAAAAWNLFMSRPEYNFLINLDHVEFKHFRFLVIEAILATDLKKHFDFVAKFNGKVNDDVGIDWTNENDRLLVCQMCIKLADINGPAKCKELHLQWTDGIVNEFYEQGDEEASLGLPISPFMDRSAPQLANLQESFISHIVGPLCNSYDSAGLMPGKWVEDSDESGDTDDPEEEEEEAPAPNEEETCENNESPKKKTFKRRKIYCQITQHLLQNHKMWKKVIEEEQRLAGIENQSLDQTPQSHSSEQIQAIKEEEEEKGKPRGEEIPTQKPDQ

SMILES | IC50 | Activity
COc1ccc(C2=Nn3c(nnc3-c3ccccc3OC)SC2)cc1OC | > 50 µM | 
COc1ccc(C2CNC(=O)C2)cc1OC1CCCC1 (configuration not stated) [ROLIPRAM] |  | inactive

The compounds below were run against High affinity 3',5'-cyclic-AMP phosphodiesterase 7A (Homo sapiens) (UniProt Q13946) (assay: Inhibition of PDE7A).
High affinity 3',5'-cyclic-AMP phosphodiesterase 7A (Homo sapiens), sequence (Q13946 whole entry): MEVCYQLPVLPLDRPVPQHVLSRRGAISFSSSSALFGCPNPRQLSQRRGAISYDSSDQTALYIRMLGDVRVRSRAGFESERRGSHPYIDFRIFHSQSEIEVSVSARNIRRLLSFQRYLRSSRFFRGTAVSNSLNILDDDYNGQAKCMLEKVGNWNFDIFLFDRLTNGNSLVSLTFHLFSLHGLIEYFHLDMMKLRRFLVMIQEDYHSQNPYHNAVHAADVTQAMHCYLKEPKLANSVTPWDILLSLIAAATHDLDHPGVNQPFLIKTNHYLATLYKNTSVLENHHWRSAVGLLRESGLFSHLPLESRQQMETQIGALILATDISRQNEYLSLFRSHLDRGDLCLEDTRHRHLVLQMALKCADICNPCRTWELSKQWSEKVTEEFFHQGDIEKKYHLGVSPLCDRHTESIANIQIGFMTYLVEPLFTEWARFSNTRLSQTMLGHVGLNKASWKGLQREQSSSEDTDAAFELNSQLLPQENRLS

SMILES | Activity
COc1ccc(C2=Nn3c(nnc3-c3ccccc3OC)SC2)cc1OC | inactive
COc1ccc(C2CNC(=O)C2)cc1OC1CCCC1 (configuration not stated) [ROLIPRAM] | inactive

What follows are compounds tested against 3',5'-cyclic-AMP phosphodiesterase 7B (Homo sapiens) (UniProt Q9NP56) (assay: Inhibition of PDE7B).
3',5'-cyclic-AMP phosphodiesterase 7B (Homo sapiens), sequence (Q9NP56 whole entry): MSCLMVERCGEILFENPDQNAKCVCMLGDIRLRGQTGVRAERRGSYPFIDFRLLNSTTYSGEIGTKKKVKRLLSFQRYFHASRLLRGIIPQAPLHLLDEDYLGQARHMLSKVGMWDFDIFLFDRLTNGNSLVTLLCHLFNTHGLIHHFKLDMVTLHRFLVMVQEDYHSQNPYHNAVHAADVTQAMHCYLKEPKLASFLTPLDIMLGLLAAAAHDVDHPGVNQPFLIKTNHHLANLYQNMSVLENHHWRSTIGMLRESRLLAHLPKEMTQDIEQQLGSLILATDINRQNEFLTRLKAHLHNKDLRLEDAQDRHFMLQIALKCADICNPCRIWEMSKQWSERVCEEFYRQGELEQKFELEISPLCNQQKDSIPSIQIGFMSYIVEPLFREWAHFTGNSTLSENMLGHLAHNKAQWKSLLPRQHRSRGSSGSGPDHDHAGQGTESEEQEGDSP

SMILES | Activity
COc1ccc(C2=Nn3c(nnc3-c3ccccc3OC)SC2)cc1OC | inactive
COc1ccc(C2CNC(=O)C2)cc1OC1CCCC1 (configuration not stated) [ROLIPRAM] | inactive

The compounds below were run against High affinity cGMP-specific 3',5'-cyclic phosphodiesterase 9A (Homo sapiens) (UniProt O76083) (assay: Inhibition of PDE9A).
High affinity cGMP-specific 3',5'-cyclic phosphodiesterase 9A (Homo sapiens), sequence (O76083 whole entry): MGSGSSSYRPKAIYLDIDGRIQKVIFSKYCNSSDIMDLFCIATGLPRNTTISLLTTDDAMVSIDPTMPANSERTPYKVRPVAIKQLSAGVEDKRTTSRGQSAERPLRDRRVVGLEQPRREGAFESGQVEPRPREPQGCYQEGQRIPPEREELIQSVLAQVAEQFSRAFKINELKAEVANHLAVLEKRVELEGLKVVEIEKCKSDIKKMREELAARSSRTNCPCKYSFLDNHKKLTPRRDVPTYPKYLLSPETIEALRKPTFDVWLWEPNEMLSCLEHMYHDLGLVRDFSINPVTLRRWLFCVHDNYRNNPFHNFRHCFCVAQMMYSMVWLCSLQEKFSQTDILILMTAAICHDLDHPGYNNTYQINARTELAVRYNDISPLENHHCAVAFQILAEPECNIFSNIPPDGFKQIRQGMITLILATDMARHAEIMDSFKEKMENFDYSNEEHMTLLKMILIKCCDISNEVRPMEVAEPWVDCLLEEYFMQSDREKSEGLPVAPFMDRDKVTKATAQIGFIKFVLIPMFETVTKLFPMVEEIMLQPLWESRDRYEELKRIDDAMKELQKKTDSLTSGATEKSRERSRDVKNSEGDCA

SMILES | Activity
COc1ccc(C2=Nn3c(nnc3-c3ccccc3OC)SC2)cc1OC | inactive
COc1ccc(C2CNC(=O)C2)cc1OC1CCCC1 (configuration not stated) [ROLIPRAM] | inactive

These compounds were tested against cAMP and cAMP-inhibited cGMP 3',5'-cyclic phosphodiesterase 10A (Homo sapiens, UniProt Q9Y233) (assay: Inhibition of PDE10A).
cAMP and cAMP-inhibited cGMP 3',5'-cyclic phosphodiesterase 10A, sequence (Q9Y233 whole entry): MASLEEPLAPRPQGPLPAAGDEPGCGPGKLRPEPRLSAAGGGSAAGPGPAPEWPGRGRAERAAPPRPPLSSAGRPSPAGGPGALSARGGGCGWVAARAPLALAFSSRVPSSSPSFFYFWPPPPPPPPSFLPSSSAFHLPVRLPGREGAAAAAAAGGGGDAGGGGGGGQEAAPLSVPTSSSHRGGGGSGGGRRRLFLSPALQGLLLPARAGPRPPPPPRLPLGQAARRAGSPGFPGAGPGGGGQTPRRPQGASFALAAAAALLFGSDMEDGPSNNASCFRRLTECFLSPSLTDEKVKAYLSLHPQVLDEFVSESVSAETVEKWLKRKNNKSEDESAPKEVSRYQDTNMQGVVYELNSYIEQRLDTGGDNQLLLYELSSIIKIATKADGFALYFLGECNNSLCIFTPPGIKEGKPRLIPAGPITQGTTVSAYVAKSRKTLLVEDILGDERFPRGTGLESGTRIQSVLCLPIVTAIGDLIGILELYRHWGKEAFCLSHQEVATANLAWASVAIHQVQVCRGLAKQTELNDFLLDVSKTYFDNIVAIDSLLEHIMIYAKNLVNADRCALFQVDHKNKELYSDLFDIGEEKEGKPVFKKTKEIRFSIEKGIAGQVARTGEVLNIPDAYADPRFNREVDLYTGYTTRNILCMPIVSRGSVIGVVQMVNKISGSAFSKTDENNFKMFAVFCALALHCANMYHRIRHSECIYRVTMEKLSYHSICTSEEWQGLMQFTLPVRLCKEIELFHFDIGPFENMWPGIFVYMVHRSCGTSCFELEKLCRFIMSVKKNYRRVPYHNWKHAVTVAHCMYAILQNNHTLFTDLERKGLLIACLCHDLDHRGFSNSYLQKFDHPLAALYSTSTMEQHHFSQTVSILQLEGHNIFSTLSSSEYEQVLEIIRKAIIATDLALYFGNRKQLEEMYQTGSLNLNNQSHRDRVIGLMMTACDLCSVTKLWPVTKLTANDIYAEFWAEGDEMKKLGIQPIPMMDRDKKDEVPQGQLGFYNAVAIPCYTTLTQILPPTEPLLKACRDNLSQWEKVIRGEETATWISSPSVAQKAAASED

SMILES | IC50 | Activity
COc1ccc(C2=Nn3c(nnc3-c3ccccc3OC)SC2)cc1OC | > 50 µM | 
COc1ccc(C2CNC(=O)C2)cc1OC1CCCC1 (configuration not stated) [ROLIPRAM] |  | inactive

What follows are compounds tested against cGMP-specific 3',5'-cyclic phosphodiesterase (Homo sapiens, UniProt O76074).

SMILES | IC50
COc1ccc(C2=Nn3c(nnc3-c3ccccc3OC)SC2)cc1OC | > 50 µM

These compounds were tested against Dual 3',5'-cyclic-AMP and -GMP phosphodiesterase 11A (Homo sapiens, UniProt Q9HCR9).

SMILES | IC50
COc1ccc(C2=Nn3c(nnc3-c3ccccc3OC)SC2)cc1OC | > 50 µM
